MrgX1 allo act: human MrgX1 positive allosteric modulation, primary screen | B-score at 10 µM | AID 588675 | MrgX1-HEK293, Fluo-4 calcium flux, FDSS; stronger effect = higher value | actives 0.63% (n = 310,000);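 active = plate-corrected calcium response at least 3 library SD above typical, normal starting fluorescence, not activating the receptor alone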;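 note: compound read alongside a low EC10 to EC30 dose of BAM8-22 agonist; peak minus trough fluorescence over baseline measured at the second addition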
Target sequence (Q96LB2 whole entry, looked up): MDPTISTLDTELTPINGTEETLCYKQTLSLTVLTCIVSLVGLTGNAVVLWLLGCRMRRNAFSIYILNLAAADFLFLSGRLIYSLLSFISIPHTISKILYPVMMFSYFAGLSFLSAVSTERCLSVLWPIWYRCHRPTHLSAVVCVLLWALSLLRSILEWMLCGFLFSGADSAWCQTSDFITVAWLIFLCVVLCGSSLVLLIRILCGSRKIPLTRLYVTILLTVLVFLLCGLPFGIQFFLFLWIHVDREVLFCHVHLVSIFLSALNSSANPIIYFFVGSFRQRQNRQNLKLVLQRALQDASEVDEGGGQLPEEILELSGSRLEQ
RGS4 inh: human RGS4 inhibition; HEK293 M3R/RGS4 inducible, Fluo-4 calcium flux; stronger effect = higher value; triggered by carbachol at its EC20; B-score at 10 µM; actives 0.45% (n = 310,000); P49798;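 active = B-score, a plate-corrected calcium signal, over three deviations above library mean, with baseline fluorescence within five deviations of library mean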;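 note: RGS4 expression induced by doxycycline in cells with stable M3 receptor; B-score is computed from the integrated fluorescence ratio over baseline after carbachol; higher B-score means a larger calcium signal and so more RGS4 inhibition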
Target sequence (P49798 whole entry, looked up): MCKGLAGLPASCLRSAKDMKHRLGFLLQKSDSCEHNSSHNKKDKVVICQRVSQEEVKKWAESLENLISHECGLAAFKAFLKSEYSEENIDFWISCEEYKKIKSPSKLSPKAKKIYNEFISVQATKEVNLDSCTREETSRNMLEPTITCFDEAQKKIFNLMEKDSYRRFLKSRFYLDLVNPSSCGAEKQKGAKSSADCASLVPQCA
MrgX1 antag: blocks BAM8-22 activation of human MrgX1 receptor; MRGX1-HEK293 calcium flux, Fluo-4, BAM8-22 antagonism; stronger effect = lower value; B-score at 10 µM; actives 1.3% (n = 310,000);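 active = calcium-response B-score plate-corrected more than 3 library SD below zero, starting fluorescence within 5 deviations, no agonist response on first addition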;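 note: peak minus trough fluorescence over baseline after final BAM8-22 challenge near maximal dose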
MrgX1 ag: activates human MrgX1 receptor signaling; Q96LB2; B-score at 10 µM; MrgX1-HEK293 cells, Fluo-4 calcium fluorescence, agonist mode; stronger effect = higher value; actives 0.44% (n = 310,000);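 active = calcium response B-score plate-corrected fluorescence ratio at least 3 library SD, with starting fluorescence B-score inside 5 SD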
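System – MrgX1-expressing HEK293 cells · Incubation – cells plated overnight, dye loaded 0.5 h 37 °C, 0.5 h room temperature · Technique – kinetic Fluo-4 NW fluorescence of intracellular calcium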
RGS4 pot: RGS4 potentiation or activation | HEK293 M3R/inducible RGS4, carbachol calcium flux Fluo4; stronger effect = lower value | actives 0.92% (n = 310,000) | AID 463111 | B-score at 10 µM;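 active = B-score of the integrated calcium signal more than 4 SD below the library mean, with starting fluorescence not abnormally high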;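 note: negative B-score means reduced calcium response which marks RGS4 activation or potentiation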
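Assay system: Inducible-RGS4 HEK293 cells carrying M3 receptor | Schedule: Compound preincubation 20 min at room temperature before agonist | Signal: Kinetic calcium fluorescence imaging with Fluo4-AM dye, 2 µM | Read-out basis: B score from integrated fluorescence ratio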
MrgX1 antag conf: reconfirmed antagonist of human MrgX1 receptor signaling; shares compounds with MrgX1 antag; MrgX1-HEK293, BAM8-22 calcium flux, Fluo-4; stronger effect = lower value; remaining BAM8-22 calcium response % of control (stronger effect = lower value), % at 10 µM; actives 19% (n = 2,300); AID 602420;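 active = remaining agonist calcium response no higher than 100% minus 3 SD of agonist-only control wells, with starting fluorescence near control levels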;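 note: agonist BAM8-22 given at a near maximal EC90 to ECmax level; peak minus minimum fluorescence divided by baseline after agonist addition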
HEK293 Ca flux: counter-screen for MrgX1 antagonists: effect in parental HEK293 cells | shares compounds with MrgX1 antag | Fluo-4 calcium fluorescence, FDSS | fluorescence ratio F(max-min)/F0 at 10 µM | actives 2% (n = 4,000) | AID 624111;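 active = duplicate-averaged calcium fluorescence ratio at least three times the standard deviation of buffer wells, a nonspecific response in parental cells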
HEK293 Ca counter: MrgX1 allosteric activator counter-screen hit in parental HEK293 cells; shares compounds with MrgX1 antag; AID 624114; parental HEK293 calcium flux, Fluo-4 fluorescence ratio; stronger effect = higher value; fluorescence ratio F(max-min)/F0 at 10 µM; actives 0.4% (n = 4,000);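 active = calcium fluorescence ratio, averaged over duplicates, at least 3 SD of the buffer-well ratio, meaning a nonspecific response in receptor-free cells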;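 note: untransfected parental HEK293 lacking MrgX1 used as counterscreen for MrgX1 allosteric activators; fluorescence change taken during the second addition on a kinetic imager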
HEK293 Ca cntr2: activity in parental HEK293 cells lacking MrgX1 receptor; shares compounds with MrgX1 antag; Fluo-4 calcium fluorescence (FDSS); stronger effect = higher value; actives 8.7% (n = 4,000); fluorescence ratio F(max-min)/F0 at 10 µM; AID 624115;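 active = calcium fluorescence ratio at least three times the spread of buffer wells, meaning a non-specific response in parental cells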
Each line names hits and unclear results; the compound was inactive in the other large screens (follow-up assays come after a bar, where shown). In the library only some 3.5% were active in any assay of this set; here they are far more common.

COCc1c(C#N)c(NCCc2ccc(F)cc2)nc(C)c1[N+](=O)[O-]	none
CN1C(=O)N(C)C2C1N(CN1CCCCC1)C(=O)N2CN1CCCCC1 (centres undefined)	MrgX1 antag -4.93 | MrgX1 antag conf 84.3% | HEK293 Ca flux inactive | HEK293 Ca counter inactive | HEK293 Ca cntr2 inactive
Cc1ccc(C)c(NC(=O)CN(C)C(=O)c2cccc(S(=O)(=O)N(C)C)c2)c1	MrgX1 antag -4.93 | MrgX1 antag conf 84.4% | HEK293 Ca flux inactive | HEK293 Ca counter inactive | HEK293 Ca cntr2 inactive
CNC(=O)c1[nH]cnc1C(=O)Nc1ccc(OC)cc1	none
O=C1C(C=NCc2ccco2)=C(O)c2ccccc21	MrgX1 antag -8.6 | MrgX1 antag conf inactive | HEK293 Ca flux inactive | HEK293 Ca counter inactive | HEK293 Ca cntr2 inactive
O=C(NCc1cccnc1)c1ccc(COc2ccccc2Br)cc1	none
O=C(Cc1c(O)c2ccccc2[nH]c1=O)NC1CCCCCCC1	MrgX1 antag -8.4 | MrgX1 antag conf inactive | HEK293 Ca flux inactive | HEK293 Ca counter inactive | HEK293 Ca cntr2 inactive
COC(=O)c1ccc(NCN2C(=O)C3C4CCC(C4)C3C2=O)cc1 (centres undefined)	MrgX1 antag -5.6 | MrgX1 antag conf inactive | HEK293 Ca flux inactive | HEK293 Ca counter inactive | HEK293 Ca cntr2 inactive
O=C(O)/C=C/c1cn(-c2ccccc2)nc1-c1cccc([N+](=O)[O-])c1	none
CCOc1nc(Nc2ccc(OC)c(Cl)c2)nc(OCC)n1	MrgX1 antag -4.8 | MrgX1 antag conf inactive | HEK293 Ca flux inactive | HEK293 Ca counter inactive | HEK293 Ca cntr2 inactive
NS(=O)(=O)c1cccc(NC(=O)CCSc2ccc(Cl)cc2)c1	none
CSc1ccc(NC(=O)N2CC=C(n3c(=O)[nH]c4ccccc43)CC2)cc1	MrgX1 antag -4.7 | MrgX1 antag conf inactive | HEK293 Ca flux inactive | HEK293 Ca counter inactive | HEK293 Ca cntr2 inactive
O=C(c1ccccc1)c1ccc(OCCn2cnc3ccccc3c2=O)cc1	none
COc1ccccc1C1C(C#N)=C(N)N(c2cccnc2)C2=C1C(=O)CC(C)(C)C2 (centres undefined)	MrgX1 antag -8.78 | MrgX1 antag conf inactive | HEK293 Ca flux inactive | HEK293 Ca counter inactive | HEK293 Ca cntr2 inactive
O=C(CCSc1ccccn1)Nc1ccc(Br)cc1	none
O=S(=O)(NC1CC1)c1ccc(S(=O)(=O)N(Cc2ccccn2)C2CCCC2)cc1	none
CCCC(=O)c1c(NCCO)cc(C)oc1=O	none
CS(=O)(=O)N(Cc1ccc(Cl)cc1)c1ccc(C(=O)N/N=C/c2cc3ccccc3nc2Cl)cc1	none
CCOC(=O)NNC(=S)Nc1c(C)n(C)n(-c2ccccc2)c1=O	none
O=C(NCc1cn2ccsc2n1)c1c(F)cccc1Cl	MrgX1 antag -4.96 | MrgX1 antag conf inactive | HEK293 Ca flux inactive | HEK293 Ca counter inactive | HEK293 Ca cntr2 inactive
CC(=O)c1ccccc1OC(=O)CCN1C(=O)C2C3C=CC(C4CC34)C2C1=O (centres undefined)	MrgX1 antag -4.5 | MrgX1 antag conf inactive | HEK293 Ca flux inactive | HEK293 Ca counter inactive | HEK293 Ca cntr2 inactive
Cc1nc(Nc2ccccc2)sc1C(=O)Nc1ccccc1	none
Nc1nc(N)c(Cc2ccc(Cl)cc2Cl)c(N)n1	MrgX1 antag -4.8 | MrgX1 antag conf 71% | HEK293 Ca flux inactive | HEK293 Ca counter inactive | HEK293 Ca cntr2 inactive
Cc1ccc(C(=O)NCc2ccc3c(c2)OCO3)cc1C	none
Cc1cccc(C(=O)N[C@H](C(=O)Nc2nc(C)cs2)C(C)C)c1	none
O=C(Nc1nnc(CC2=CCCCC2)s1)Nc1ccccc1F	none
CCCCCN1CC(=O)N2Cc3[nH]c4ccccc4c3C[C@H]2C1=O	MrgX1 antag -19 | MrgX1 antag conf inactive | HEK293 Ca flux inactive | HEK293 Ca counter inactive | HEK293 Ca cntr2 inactive
COC1OC(COC(=O)c2ccccc2)C(OC(=O)c2ccccc2)C1OC(=O)c1ccccc1 (centres undefined)	MrgX1 antag -5.49 | MrgX1 antag conf inactive | HEK293 Ca flux inactive | HEK293 Ca counter inactive | HEK293 Ca cntr2 inactive
Cc1c(C)c2c(OCC(=O)N3CCC[C@H]3C(=O)O)cc3c(c2oc1=O)CCC(C)(C)O3	none
COc1cc(Br)cc2cc(C(=O)N3CCOCC3)c(=O)oc12	none
CCCn1cnc2scc(-c3ccc(C)c(C)c3)c2c1=O	none
O=C(CNC(=O)c1ccccc1)NCC(=O)OCC(=O)c1ccc(F)cc1	MrgX1 antag -4.85 | MrgX1 antag conf inactive | HEK293 Ca flux inactive | HEK293 Ca counter inactive | HEK293 Ca cntr2 inactive
Oc1ccccc1-c1nnc(SCCN2CCOCC2)n1Cc1ccccc1	MrgX1 antag -6.8 | MrgX1 antag conf inactive | HEK293 Ca flux inactive | HEK293 Ca counter inactive | HEK293 Ca cntr2 inactive
CCn1cc(CN2CCC(n3nccc3NC(=O)CCOc3ccccc3)CC2)c(C)n1	none
Cc1ccc(CCNC(=O)CCS(=O)(=O)c2ccc(Br)cc2)cc1	MrgX1 antag -8.1 | MrgX1 antag conf inactive | HEK293 Ca flux inactive | HEK293 Ca counter inactive | HEK293 Ca cntr2 inactive
CC(CNC(=O)c1ccc(NC2=NC3CS(=O)(=O)CC3S2)cc1)c1ccccc1 (centres undefined)	MrgX1 antag -5.16 | MrgX1 antag conf inactive | HEK293 Ca flux inactive | HEK293 Ca counter inactive | HEK293 Ca cntr2 inactive
CCC(C)(C)n1nnnc1C(c1ccc(C)cc1)N1CCN(Cc2ccc3c(c2)OCO3)CC1 (centres undefined)	MrgX1 antag -6.2 | MrgX1 antag conf inactive | HEK293 Ca flux inactive | HEK293 Ca counter inactive | HEK293 Ca cntr2 inactive
CS(=O)(=O)c1nc(S(=O)(=O)c2ccc(Cl)cc2)c(NCCCN2CCOCC2)s1	none
COC(=O)CCn1nnc(-c2cccs2)n1	MrgX1 antag -6.85 | MrgX1 antag conf 74.8% | HEK293 Ca flux inactive | HEK293 Ca counter inactive | HEK293 Ca cntr2 inactive
Cc1ccc(NS(=O)(=O)c2ccc(OCC(=O)NCC3CCCO3)cc2)cc1 (centres undefined)	none
CC1CCC(NC(=O)COC(=O)C2CC3CCCC(C2)C3=O)CC1 (centres undefined)	MrgX1 antag -7.95 | MrgX1 antag conf inactive | HEK293 Ca flux inactive | HEK293 Ca counter inactive | HEK293 Ca cntr2 inactive
